Converted amounts (≈) assume the structure as drawn. The source made the active and inactive calls. The rule behind the calls is not given here.
Legend:
Zika virus [1] = experiment: Antiviral activity against ZIKV MR766 infected in African green monkey Vero cells assessed as viral growth inhibition at 0.13 to 100 uM treated immediately after viral infection for 30 hrs by time of addition assay; assay type: functional, organism-based; conditions: dose 0.13-100 µM
Outline: (§1)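 Time-of-addition assay in Vero. Serial dilutions (100 to 0.13 μM) were added to cells 24 h or 2 h before infection, during the 2 h infection, or post-infection for 24 h (USUV) or 30 h (ZIKV). Cells were fixed in cold acetone-methanol (50:50) and infected cells detected by indirect immunostaining. EC50/EC90 came from variable-slope sigmoidal fits; mean of three independent experiments.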

[2] = Selectivity ratio of EC50 for antiviral activity against ZIKV MR766 infected in African green monkey Vero cells pretreated with cells 24 hrs prior to viral infection to EC50 for antiviral activity against ZIKV MR766 infected in African green monkey Vero cells treated immediately after viral infection for 30 hrs; assay type: functional, Zika virus
Outline: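 Time of addition: serial dilutions (100 to 0.13 μM) put on cells either 24 h before infection or after infection for 30 h (ZIKV). Infected cells fixed in acetone-methanol and immunostained. EC50 computed for each treatment condition by sigmoidal fit; the ratio compares the two EC50s.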

[3] = Selectivity index, ratio of CC50 for African green monkey Vero cells infected with ZIKV MR766 to EC50 for ZIKV MR766 infected in African green monkey Vero cells; assay type: toxicity, cell-based; conditions: read-out: Ratio CC50/EC50
Usutu virus [4] = experiment: Antiviral activity against USUV 3345 isolate Arb276 infected in African green monkey Vero cells assessed as viral growth inhibition at 11 to 100 uM pretreated with virus for 1 hr followed by infection of cells with compound treated-virus for 20 hrs by focus reduction assay relative to control; assay type: functional; conditions: dose 11-100 µM, time 21 hrs
Outline: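 Virus (MOI 0.02) preincubated with compound 1 h at 37 °C, then mixture put on Vero cells (1.2 × 10^4/well, seeded the day before) in DMEM with 2% FBS for 30 h (ZIKV) or 20 h (USUV) at 37 °C. Fixed in cold acetone-methanol, foci immunostained with anti-flavivirus E 4G2 antibody and counted. % infection is relative to DMSO-treated wells. Screen used 100, 33 and 11 μM.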

Zika virus [5] = experiment: Antiviral activity against ZIKV MR766 infected in African green monkey Vero cells assessed as reduction in plaque formation pretreated with virus for 1 hr followed by infection of cells with compound treated-virus for 2 hrs and further treatment of compound for 72 hrs by crystal violet staining based assay; assay type: functional, organism-based; conditions: time 75.0 hrs
Outline: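 Plaque reduction assay. Vero cells were seeded 6 × 10^4/well. ZIKV (MOI 0.005) was preincubated with serial compound dilutions for 1 h at 37 °C, then adsorbed on cells for 2 h. After two washes, cells were overlaid with 1.2% methylcellulose in DMEM for 72 h, then fixed and stained with 0.1% crystal violet for 30 min. Plaques counted; EC50/EC90 from variable-slope sigmoidal fits.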

Zika virus [6] = experiment: Antiviral activity against ZIKV MR766 infected in African green monkey Vero cells assessed as viral growth inhibition at 0.13 to 100 uM pretreated with cells 2 hrs prior to viral infection by time of addition assay; assay type: functional, organism-based; conditions: dose 0.13-100 µM; outline: as §1
[7] = Cytotoxicity against human Huh-7 cells infected with USUV 3345 isolate Arb276 pretreated with virus for 1 hr followed by infection of cells with compound treated-virus for 20 hrs by MTS assay; assay type: toxicity, cell-based
Outline: (§2)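 MTS viability assay. Cells were treated under the same conditions as the antiviral assays. Absorbance was expressed as % of medium-only cells, and CC50 was derived from the curve. Seeding densities were 1.2 × 10^4/well for Vero, 1.3 × 10^4/well for A549 and 1.6 × 10^4/well for Huh7. DMEM with 2% FBS.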

[8] = Selectivity index, ratio of CC50 for African green monkey Vero cells infected with USUV 3345 isolate Arb276 to EC50 for USUV 3345 isolate Arb276 infected in African green monkey Vero cells; assay type: toxicity, cell-based; conditions: read-out: Ratio CC50/EC50
[9] = Cytotoxicity against human A549 cells infected with ZIKV MR766 pretreated with virus for 1 hr followed by infection of cells with compound treated-virus for 30 hrs by MTS assay; assay type: toxicity, cell-based; outline: as §2
Usutu virus [10] = experiment: Antiviral activity against USUV 3345 isolate Arb276 infected in human Huh-7 cells assessed as reduction in viral replication pretreated with virus for 1 hr followed by infection of cells with compound treated-virus for 20 hrs by focus reduction assay; assay type: functional, organism-based; conditions: Usutu virus, 3345, Huh-7; for EC90: time 21 hrs
Outline: (§3)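 Dose-response: serial dilutions (100 to 0.13 μM) preincubated 1 h at 37 °C with virus (MOI 0.02), then added to cells for 20 h (USUV) or 30 h (ZIKV) in 2% FBS DMEM. Cells per well: Vero 1.2 × 10^4, A549 1.3 × 10^4, Huh7 1.6 × 10^4. Foci immunostained and counted. EC50/EC90 fitted by variable-slope sigmoidal curve, mean of three independent experiments.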

Zika virus [11] = experiment: Antiviral activity against ZIKV MR766 infected in African green monkey Vero cells assessed as reduction in viral replication pretreated with virus for 1 hr followed by infection of cells with compound treated-virus for 30 hrs by focus reduction assay; assay type: functional, organism-based; conditions: for EC90: time 31 hrs
[12] = Solubility in i-propanol at 25 degreeC; assay type: physicochemical
Usutu virus [13] = experiment: Antiviral activity against USUV 3345 isolate Arb276 infected in human A549 cells assessed as reduction in viral replication pretreated with virus for 1 hr followed by infection of cells with compound treated-virus for 20 hrs by focus reduction assay; assay type: functional, organism-based; conditions: Usutu virus, 3345, A549; for EC90: time 21 hrs; outline: as §3
[14] = Cytotoxicity against human Huh-7 cells infected with ZIKV MR766 pretreated with virus for 1 hr followed by infection of cells with compound treated-virus for 30 hrs by MTS assay; assay type: toxicity, cell-based; outline: as §2
[15] = Cytotoxicity against African green monkey Vero cells infected with ZIKV MR766 pretreated with virus for 1 hr followed by infection of cells with compound treated-virus for 30 hrs by MTS assay; assay type: toxicity, cell-based; conditions: chlorocebus sabaeus; outline: as §2
Zika virus [16] = experiment: Antiviral activity against ZIKV MR766 infected in human A549 cells assessed as reduction in viral replication pretreated with virus for 1 hr followed by infection of cells with compound treated-virus for 30 hrs by focus reduction assay; assay type: functional, organism-based; conditions: for EC90: time 31 hrs; outline: as §3
Zika virus [17] = experiment: Antiviral activity against ZIKV MR766 infected in human Huh-7 cells assessed as reduction in viral replication pretreated with virus for 1 hr followed by infection of cells with compound treated-virus for 30 hrs by focus reduction assay; assay type: functional, organism-based; conditions: for EC50: MR766, Huh-7; for EC90: MR766, Huh-7, time 31 hrs; outline: as §3
Usutu virus [18] = experiment: Antiviral activity against USUV 3345 isolate Arb276 infected in African green monkey Vero cells assessed as reduction in viral replication pretreated with virus for 1 hr followed by infection of cells with compound treated-virus for 20 hrs by focus reduction assay; assay type: functional, organism-based; conditions: Usutu virus, 3345, Vero; for EC90: time 21 hrs
[19] = Cytotoxicity against African green monkey Vero cells infected with USUV 3345 isolate Arb276 pretreated with virus for 1 hr followed by infection of cells with compound treated-virus for 20 hrs by MTS assay; assay type: toxicity, cell-based; conditions: chlorocebus sabaeus; outline: as §2

Row | Compound | Activity (Zika virus [1]) | Ratio EC50 [2] | selectivity ratio [3] | inhibition (INH) (Usutu virus [4]) | Activity (Zika virus [5]) | Activity (Zika virus [6]) | CC50 at 21 h [7] | selectivity ratio [8] | CC50 at 31 h [9] | EC50 (Usutu virus [10]) | EC90 (Usutu virus [10]) | EC50 (Zika virus [11]) | EC90 (Zika virus [11]) | solubility [12] | EC50 (Usutu virus [13]) | EC90 (Usutu virus [13]) | CC50 at 31 h [14] | CC50 at 31 h [15] | EC50 (Zika virus [16]) | EC90 (Zika virus [16]) | also measured
1 | O=C1[C@@H]2CCCN2[C@@H](c2ccc([C@H]3C[C@@H](O)[C@@H](CO)O3)cc2)N1c1ccc([N+](=O)[O-])cc1 | Active | 5 | > 63 | 100% | Active | inactive | > 500 µM | > 198 | > 500 µM | 3.91 µM | 5.77 µM | 7.96 µM | 12.3 µM | 7320 µg/mL (≈ 16.7 mM) | 6.42 µM | 12 µM | > 500 µM | > 500 µM | 3.95 µM | 10.9 µM | EC50 (Zika virus [17]): 2.26 µM; EC90 (Zika virus [17]): 4.26 µM; EC50 (Usutu virus [18]): 2.53 µM; EC90 (Usutu virus [18]): 3.89 µM; CC50 at 21 h [19]: > 500 µM
2 | O=C1C[C@H](c2ccc([C@H]3N(c4ccc([N+](=O)[O-])cc4)C(=O)[C@@H]4CCCN43)cc2)O[C@@H]1CO | Active | 5 | > 51 | 100% | Active | inactive | > 500 µM | > 181 | > 500 µM | 4 µM | 6.28 µM | 9.73 µM | 15.4 µM | 8570 µg/mL (≈ 19.6 mM) | 6.82 µM | 15.2 µM | > 500 µM | > 500 µM | 3.8 µM | 10.2 µM | EC50 (Zika virus [17]): 2.36 µM; EC90 (Zika virus [17]): 4.19 µM; EC50 (Usutu virus [18]): 2.76 µM; EC90 (Usutu virus [18]): 4.34 µM; CC50 at 21 h [19]: > 500 µM

Reference: ChEMBL document CHEMBL5325402, “Exploration of novel hexahydropyrrolo[1,2-e]imidazol-1-one derivatives as antiviral agents against ZIKV and USUV” (Eur J Med Chem, 2023)
